# Test results from ChEMBL document CHEMBL1157852, “Modulation of doxorubicin activity in cancer cells by conjugation with fatty acyl and terpenyl hydrazones” (Eur J Med Chem, 2010).
# pIC50: −log10 of the molar value. Calls of active or inactive are those of the source. No cut-off for these calls is given here.
# Columns and labels:
# 518A2 [1] = test: Induction of apoptosis in human 518A2 cells assessed as increase of ratio of Bax to Bcl-2 mRNA expression at 5 uM after 6 to 18 hrs by RT-PCR analysis; type: functional, cell-based
# In short: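 518A2 cells exposed to 5 µM compound for 6 h or 18 h. bax and bcl-2 mRNA quantified by real-time PCR, normalised to GAPDH, and expressed as the bax/bcl-2 ratio.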
# [2] = Cytotoxicity against human 518A2 cells after 24 hrs by MTT assay; type: functional, cell-based; details: 518A2, 24 h
# In short: (§1)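 MTT assay. Cells seeded and cultured 24 h, then exposed to compound for 24, 48 or 72 h. MTT added to a final 0.05% (HL-60, 518A2) or 0.1% (KB-V1, MCF-7) for 2 h. Formazan dissolved in 10% SDS/DMSO with 0.6% acetic acid; absorbance read at 570 nm against 630 nm background. Viability taken relative to untreated controls (100%). IC50 from concentration-response curves, mean ± SD of four independent experiments.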
# HL-60 [3] = test: Induction of apoptosis in human HL60 cells assessed as increase of ratio of Bax to Bcl-2 mRNA expression at 5 uM after 6 to 18 hrs by RT-PCR analysis; type: functional, cell-based
# In short: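 Real-time PCR of bax and bcl-2 mRNA in HL-60 cells after 6 h and 18 h exposure to test compound. Each gene was normalised to GAPDH, and the bax/bcl-2 expression ratio was reported.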
# MCF7 [4] = test: Cytotoxicity against human topotecan-resistant MCF7 cells after 72 hrs by MTT assay; type: functional, cell-based; details: MCF7, 72 h; in short: as §1
# [5] = Cytotoxicity against human 518A2 cells assessed as increase in ROS production at 5 uM after 24 hrs by NBT reduction assay relative to control; type: functional
# In short: (§2)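 NBT assay. HL-60 cells (0.5×10⁶/mL) or trypsinised 518A2 cells (5×10⁴/mL) pre-incubated 24 h at 37 °C, then given compound at a final 5 µM for 24 or 72 h. Medium removed; cells incubated with 0.1% NBT for 1 h (HL-60) or 4 h (518A2). Diformazan dissolved in 2 M KOH/DMSO; A630 read against 405 nm. Given as % of untreated controls; double quadruplicates.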
# HL-60 [6] = test: Induction of apoptosis in human HL60 cells assessed as appearance of intact mitochondria in cytosol at 5 uM after 6 hrs using JC1 dye relative to control; type: functional
# In short: (§3)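 Mitochondrial membrane potential measured with JC-1. Cells exposed to 5 µM compound for 6 or 18 h, pelleted at 400 g, stained with 0.2× JC-1 at 37 °C for 15 min (HL-60) or 35 min (518A2), washed and resuspended in PBS. Red fluorescence (ex 585/em 590 nm) and green (ex 510/em 527 nm) read; red/green ratio relative to untreated controls (100%). Mean ± SD, four independent experiments.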
# 518A2 [7] = test: Induction of apoptosis in human 518A2 cells assessed as appearance of intact mitochondria in cytosol at 5 uM after 6 hrs using JC1 dye relative to control; type: functional; in short: as §3
# [8] = Cytotoxicity against human vinblastine-resistant KBV1 cells after 72 hrs by MTT assay; type: functional, cell-based; details: KB-V1, 72 h; in short: as §1
# HL-60 [9] = test: Cytotoxicity against human HL60 cells assessed as increase in ROS production at 5 uM after 72 hrs by NBT reduction assay relative to control; type: functional; in short: as §2
# [10] = Cytotoxicity against human 518A2 cells after 72 hrs by MTT assay; type: functional, cell-based; details: 518A2, 72 h; in short: as §1
# [11] = Cytotoxicity against human vinblastine-resistant KBV1 cells after 48 hrs by MTT assay; type: functional, cell-based; details: KB-V1, 48 h; in short: as §1
# HL-60 [12] = test: Cytotoxicity against human HL60 cells after 48 hrs by MTT assay; type: functional, cell-based; details: HL-60, 48 h; in short: as §1
# MCF7 [13] = test: Cytotoxicity against human topotecan-resistant MCF7 cells after 48 hrs by MTT assay; type: functional, cell-based; details: MCF7, 48 h; in short: as §1
# 518A2 [14] = test: Induction of apoptosis in human 518A2 cells assessed as appearance of intact mitochondria in cytosol at 5 uM after 18 hrs using JC1 dye relative to control; type: functional; in short: as §3
# MCF7 [15] = test: Cytotoxicity against human topotecan-resistant MCF7 cells after 24 hrs by MTT assay; type: functional, cell-based; details: MCF7, 24 h; in short: as §1
# HL-60 [16] = test: Cytotoxicity against human HL60 cells assessed as increase in ROS production at 5 uM after 24 hrs by NBT reduction assay relative to control; type: functional; in short: as §2
# HL-60 [17] = test: Induction of apoptosis in human HL60 cells assessed as appearance of intact mitochondria in cytosol at 5 uM after 18 hrs using JC1 dye relative to control; type: functional; in short: as §3
# HL-60 [18] = test: Cytotoxicity against human HL60 cells after 72 hrs by MTT assay; type: functional, cell-based; details: HL-60, 72 h; in short: as §1
# [19] = Cytotoxicity against human vinblastine-resistant KBV1 cells after 24 hrs by MTT assay; type: functional, cell-based; details: KB-V1, 24 h; in short: as §1
# HL-60 [20] = test: Cytotoxicity against human HL60 cells after 24 hrs by MTT assay; type: functional, cell-based; details: HL-60, 24 h; in short: as §1
# HL-60 [21] = test: Induction of apoptosis in human HL60 cells assessed as DNA ladder formation at 5 uM after 24 hrs by agarose gel electrophoresis; type: functional, cell-based
# In short: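 HL-60 cells incubated with 5 µM compound for 24 h, then examined for DNA ladder patterns.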
# [22] = Cytotoxicity against human 518A2 cells after 48 hrs by MTT assay; type: functional, cell-based; details: 518A2, 48 h; in short: as §1
# HL-60 [23] = test: Induction of apoptosis in human HL60 cells assessed as increase of caspase 3 activity at 5 uM after 8 to 18 hrs by luminometric assay; type: functional, cell-based
# In short: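 HL-60 and 518A2 cells treated with 5 µM compound and sampled at intervals from 1 to 24 h. Lysed in 50 mM Tris-HCl pH 7.4, 150 mM NaCl, 1% Triton X-100 with protease inhibitors for 15 min at 4 °C, spun at 800 g. Protein measured by Bradford. Caspase-3/7, -8 and -9 activities read with luminogenic peptide substrates; reported as relative luminescence.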
# HL-60 [24] = test: Induction of apoptosis in human HL60 cells assessed as increase of caspase 8 activity at 5 uM after 8 to 18 hrs by luminometric assay; type: functional, cell-based
# In short: (§4)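 HL-60 leukaemia cells were treated with test compound and sampled at intervals from 1 to 24 h. Protein was measured by Bradford. Caspase-9 (Caspase-Glo 8 for line 1) was read from a luminogenic peptide substrate as relative luminescence.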
# [25] = Cytotoxicity against human 518A2 cells assessed as increase in ROS production at 5 uM after 72 hrs by NBT reduction assay relative to control; type: functional; in short: as §2
# HL-60 [26] = test: Induction of apoptosis in human HL60 cells assessed as increase of caspase 9 activity at 5 uM measured up to 24 hrs by luminometric assay; type: functional, cell-based; in short: as §4
smiles,measurement,setting,value
CC/C=C\C/C=C\C/C=C\CCCCCCCC(=O)N/N=C(\CO)[C@]1(O)Cc2c(O)c3c(c(O)c2[C@@H](O[C@H]2C[C@H](N)[C@H](O)[C@H](C)O2)C1)C(=O)c1c(OC)cccc1C3=O.Cl [DOXORUBICIN LINOLENOYLHYDRAZONE HYDROCHLORIDE],Activity,518A2 [1],Active
same,pIC50,[2],5.13
same,Activity,HL-60 [3],Active
same,pIC50,MCF7 [4],5.44
same,Activity,[5],2.9%
same,Activity,HL-60 [6],103%
same,Activity,518A2 [7],120%
same,pIC50,[8],4.85
same,Activity,HL-60 [9],3%
same,pIC50,[10],6.85
same,pIC50,[11],4.69
same,pIC50,HL-60 [12],5.92
same,pIC50,MCF7 [13],5.37
same,Activity,518A2 [14],96%
same,pIC50,MCF7 [15],5.24
same,Activity,HL-60 [16],1%
same,Activity,HL-60 [17],71%
same,pIC50,HL-60 [18],6.09
same,pIC50,[19],4.39
same,pIC50,HL-60 [20],5.29
same,Activity,HL-60 [21],Active
same,pIC50,[22],6.49
same,Activity,HL-60 [23],Active
same,Activity,HL-60 [24],Active
same,Activity,[25],45.1%
same,Activity,HL-60 [26],inactive
